≈ marks a conversion by molar mass, not a printed value.
What was measured:
HUVEC = test: Antiangiogenic activity in HUVEC cells assessed as inhibition of hEGF-induced tubular formation at 1 ug/mL after 24 hrs relative to control; format: functional, Homo sapiens; design: scale not given: the % may be the effect or the level left
[1] = Cytotoxicity against human 629L cells after 4 days by modified propidium iodide monolayer assay; format: functional, cell-based; settings: 96 h
Method in brief: (§1)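 Part of a 36-line human tumor cell panel. Proliferation inhibition was measured over a range of concentrations, and an IC50 was derived for each cell line from its concentration–response.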

DU-145 = test: Cytotoxicity against human DU145 cells after 4 days by modified propidium iodide monolayer assay; format: functional, cell-based; settings: DU-145, 96 h; method in brief: as §1
[2] = Cytotoxicity against human 1218L cells after 4 days by modified propidium iodide monolayer assay; format: functional, cell-based; settings: 96 h; method in brief: as §1
MCF7 = test: Cytotoxicity against human MCF7 cells after 4 days by modified propidium iodide monolayer assay; format: functional, cell-based; settings: MCF7, 96 h; method in brief: as §1
NCI-H460 = test: Cytotoxicity against human H460 cells after 4 days by modified propidium iodide monolayer assay; format: functional, cell-based; settings: NCI-H460, 96 h; method in brief: as §1
CWR22R = test: Cytotoxicity against human 22RV1 cells after 4 days by modified propidium iodide monolayer assay; format: functional, cell-based; settings: 22Rv1, 96 h; method in brief: as §1
[3] = Cytotoxicity against human 394NL cells after 4 days by modified propidium iodide monolayer assay; format: functional, cell-based; settings: 96 h; method in brief: as §1
[4] = Cytotoxicity against human 536L cells after 4 days by modified propidium iodide monolayer assay; format: functional, cell-based; settings: 96 h; method in brief: as §1
[5] = Cytotoxicity against human 1121L cells after 4 days by modified propidium iodide monolayer assay; format: functional, cell-based; settings: 96 h; method in brief: as §1
HCT-116 = test: Cytotoxicity against human HCT116 cells after 4 days by modified propidium iodide monolayer assay; format: functional, cell-based; settings: HCT-116, 96 h; method in brief: as §1
PANC-1 = test: Cytotoxicity against human PANC1 cells after 4 days by modified propidium iodide monolayer assay; format: functional, cell-based; settings: PANC-1, 96 h; method in brief: as §1
[6] = Cytotoxicity against human 520L cells after 4 days by modified propidium iodide monolayer assay; format: functional, cell-based; settings: 96 h; method in brief: as §1
[7] = Cytotoxicity against human 276L cells after 4 days by modified propidium iodide monolayer assay; format: functional, cell-based; settings: 96 h; method in brief: as §1
[8] = Cytotoxicity against human 289L cells after 4 days by modified propidium iodide monolayer assay; format: functional, cell-based; settings: 96 h; method in brief: as §1
OVCAR-3 = test: Cytotoxicity against human OVCAR-3 cells after 4 days by modified propidium iodide monolayer assay; format: functional, cell-based; settings: OVCAR-3, 96 h; method in brief: as §1
[9] = Cytotoxicity against human 1657L cells after 4 days by modified propidium iodide monolayer assay; format: functional, cell-based; settings: 96 h; method in brief: as §1
[10] = Cytotoxicity against human 1619L cells after 4 days by modified propidium iodide monolayer assay; format: functional, cell-based; settings: 96 h; method in brief: as §1
SF-268 = test: Cytotoxicity against human SF268 cells after 4 days by modified propidium iodide monolayer assay; format: functional, cell-based; settings: SF-268, 96 h; method in brief: as §1
[11] = Cytotoxicity against human 393NL cells after 4 days by modified propidium iodide monolayer assay; format: functional, cell-based; settings: 96 h; method in brief: as §1
[12] = Cytotoxicity against human 899L cells after 4 days by modified propidium iodide monolayer assay; format: functional, cell-based; settings: 96 h; method in brief: as §1
HT-29 = test: Cytotoxicity against human HT29 cells after 4 days by modified propidium iodide monolayer assay; format: functional, cell-based; settings: HT-29, 96 h; method in brief: as §1
[13] = Cytotoxicity against human 251L cells after 4 days by modified propidium iodide monolayer assay; format: functional, cell-based; settings: 96 h; method in brief: as §1
[14] = Cytotoxicity against human 1138L cells after 4 days by modified propidium iodide monolayer assay; format: functional, cell-based; settings: 96 h; method in brief: as §1
[15] = Cytotoxicity against human 486L cells after 4 days by modified propidium iodide monolayer assay; format: functional, cell-based; settings: 96 h; method in brief: as §1
[16] = Cytotoxicity against human PC3M cells after 4 days by modified propidium iodide monolayer assay; format: functional, cell-based; settings: PC-3M, 96 h; method in brief: as §1
[17] = Cytotoxicity against human 529L cells after 4 days by modified propidium iodide monolayer assay; format: functional, cell-based; settings: 96 h; method in brief: as §1
T-24 = test: Cytotoxicity against human T24 cells after 4 days by modified propidium iodide monolayer assay; format: functional, cell-based; settings: T-24, 96 h; method in brief: as §1
[18] = Cytotoxicity against human 526L cells after 4 days by modified propidium iodide monolayer assay; format: functional, cell-based; settings: 96 h; method in brief: as §1
[19] = Cytotoxicity against human 514L cells after 4 days by modified propidium iodide monolayer assay; format: functional, cell-based; settings: 96 h; method in brief: as §1
[20] = Cytotoxicity against human 1781L cells after 4 days by modified propidium iodide monolayer assay; format: functional, cell-based; settings: 96 h; method in brief: as §1
[21] = Cytotoxicity against human 1752L cells after 4 days by modified propidium iodide monolayer assay; format: functional, cell-based; settings: 96 h; method in brief: as §1
LNCaP = test: Cytotoxicity against human LNCAP cells after 4 days by modified propidium iodide monolayer assay; format: functional, cell-based; settings: 96 h; method in brief: as §1
[22] = Cytotoxicity against human 498NL cells after 4 days by modified propidium iodide monolayer assay; format: functional, cell-based; settings: 96 h; method in brief: as §1
[23] = Cytotoxicity against human 401NL cells after 4 days by modified propidium iodide monolayer assay; format: functional, cell-based; settings: 96 h; method in brief: as §1
[24] = Cytotoxicity against human 462NL cells after 4 days by modified propidium iodide monolayer assay; format: functional, cell-based; settings: 96 h; method in brief: as §1
[25] = Cytotoxicity against human 944L cells after 4 days by modified propidium iodide monolayer assay; format: functional, cell-based; settings: 96 h; method in brief: as §1

## O=C1NCCc2cc(Br)c(O)c(c2)Oc2c(Br)cc(cc2Br)[C@H](O)CNC(=O)/C(=N/O)Cc2cc(Br)c(O)c(c2)Oc2ccc(cc2Br)C/C1=N\O [BASTADIN 12]
HUVEC
  Activity: 27.6%

## O=C1NCCc2cc(Br)c(c(Br)c2)Oc2cc(cc(Br)c2O)CCNC(=O)/C(=N/O)C(O)c2cc(Br)c(c(Br)c2)Oc2cc(cc(Br)c2O)C/C1=N\O (centres undefined) [BASTADIN 24]
[1]
  IC50: 0.37 µg/mL (≈ 0.332 µM)
  IC70: 0.63 µg/mL (≈ 0.566 µM)
  IC90: 1.67 µg/mL (≈ 1.5 µM)
DU-145
  IC50: 0.96 µg/mL (≈ 0.862 µM)
  IC70: 2.59 µg/mL (≈ 2.32 µM)
  IC90: 7.04 µg/mL (≈ 6.32 µM)
[2]
  IC50: 2.56 µg/mL (≈ 2.3 µM)
  IC70: 4.9 µg/mL (≈ 4.4 µM)
  IC90: 9.37 µg/mL (≈ 8.41 µM)
MCF7
  IC50: 1.46 µg/mL (≈ 1.31 µM)
  IC70: 3.37 µg/mL (≈ 3.03 µM)
  IC90: 7.78 µg/mL (≈ 6.98 µM)
NCI-H460
  IC50: 4.31 µg/mL (≈ 3.87 µM)
  IC70: 6.08 µg/mL (≈ 5.46 µM)
  IC90: 8.57 µg/mL (≈ 7.69 µM)
CWR22R
  IC50: 0.46 µg/mL (≈ 0.413 µM)
  IC70: 0.96 µg/mL (≈ 0.862 µM)
  IC90: 5.75 µg/mL (≈ 5.16 µM)
[3]
  IC50: 1.5 µg/mL (≈ 1.35 µM)
  IC70: 3.36 µg/mL (≈ 3.02 µM)
  IC90: 7.54 µg/mL (≈ 6.77 µM)
[4]
  IC50: 4.19 µg/mL (≈ 3.76 µM)
  IC70: 6.16 µg/mL (≈ 5.53 µM)
  IC90: 9.08 µg/mL (≈ 8.15 µM)
[5]
  IC50: 1.51 µg/mL (≈ 1.36 µM)
  IC70: 3.43 µg/mL (≈ 3.08 µM)
  IC90: 7.81 µg/mL (≈ 7.01 µM)
HCT-116
  IC50: 3.87 µg/mL (≈ 3.47 µM)
  IC70: 5.71 µg/mL (≈ 5.13 µM)
  IC90: 8.4 µg/mL (≈ 7.54 µM)
PANC-1
  IC50: 4.23 µg/mL (≈ 3.8 µM)
  IC70: 6.31 µg/mL (≈ 5.66 µM)
  IC90: 9.41 µg/mL (≈ 8.45 µM)
[6]
  IC50: 2.6 µg/mL (≈ 2.33 µM)
  IC70: 4.56 µg/mL (≈ 4.09 µM)
  IC90: 7.99 µg/mL (≈ 7.17 µM)
[7]
  IC50: 0.59 µg/mL (≈ 0.53 µM)
  IC70: 2.02 µg/mL (≈ 1.81 µM)
  IC90: 14.9 µg/mL (≈ 13.4 µM)
[8]
  IC50: 2.68 µg/mL (≈ 2.41 µM)
  IC70: 4.88 µg/mL (≈ 4.38 µM)
  IC90: 8.87 µg/mL (≈ 7.96 µM)
OVCAR-3
  IC50: 3.66 µg/mL (≈ 3.29 µM)
  IC70: 5.72 µg/mL (≈ 5.13 µM)
  IC90: 8.94 µg/mL (≈ 8.02 µM)
[9]
  IC50: 2.18 µg/mL (≈ 1.96 µM)
  IC70: 4.58 µg/mL (≈ 4.11 µM)
  IC90: 9.64 µg/mL (≈ 8.65 µM)
[10]
  IC50: 2.77 µg/mL (≈ 2.49 µM)
  IC70: 4.73 µg/mL (≈ 4.25 µM)
  IC90: 8.07 µg/mL (≈ 7.24 µM)
SF-268
  IC50: 0.38 µg/mL (≈ 0.341 µM)
  IC70: 0.61 µg/mL (≈ 0.548 µM)
  IC90: 0.96 µg/mL (≈ 0.862 µM)
[11]
  IC50: 2.42 µg/mL (≈ 2.17 µM)
  IC70: 4.38 µg/mL (≈ 3.93 µM)
  IC90: 7.9 µg/mL (≈ 7.09 µM)
[12]
  IC50: 3.79 µg/mL (≈ 3.4 µM)
  IC70: 5.95 µg/mL (≈ 5.34 µM)
  IC90: 9.35 µg/mL (≈ 8.39 µM)
HT-29
  IC50: 2 µg/mL (≈ 1.8 µM)
  IC70: 3.85 µg/mL (≈ 3.46 µM)
  IC90: 7.44 µg/mL (≈ 6.68 µM)
[13]
  IC50: 2.64 µg/mL (≈ 2.37 µM)
  IC70: 5.42 µg/mL (≈ 4.87 µM)
  IC90: 11.1 µg/mL (≈ 10 µM)
[14]
  IC50: 1.4 µg/mL (≈ 1.26 µM)
  IC70: 3.3 µg/mL (≈ 2.96 µM)
  IC90: 7.74 µg/mL (≈ 6.95 µM)
[15]
  IC50: 6.08 µg/mL (≈ 5.46 µM)
  IC70: 11.3 µg/mL (≈ 10.2 µM)
  IC90: 21.1 µg/mL (≈ 18.9 µM)
[16]
  IC50: 1.29 µg/mL (≈ 1.16 µM)
  IC70: 3.03 µg/mL (≈ 2.72 µM)
  IC90: 7.11 µg/mL (≈ 6.38 µM)
[17]
  IC50: 1.7 µg/mL (≈ 1.53 µM)
  IC70: 3.61 µg/mL (≈ 3.24 µM)
  IC90: 7.68 µg/mL (≈ 6.89 µM)
T-24
  IC50: 0.79 µg/mL (≈ 0.709 µM)
  IC70: 2.19 µg/mL (≈ 1.97 µM)
  IC90: 6.24 µg/mL (≈ 5.6 µM)
[18]
  IC50: 1.22 µg/mL (≈ 1.1 µM)
  IC70: 3.24 µg/mL (≈ 2.91 µM)
  IC90: 8.63 µg/mL (≈ 7.75 µM)
[19]
  IC50: 1.62 µg/mL (≈ 1.45 µM)
  IC70: 3.64 µg/mL (≈ 3.27 µM)
  IC90: 8.17 µg/mL (≈ 7.33 µM)
[20]
  IC50: 2.88 µg/mL (≈ 2.59 µM)
  IC70: 4.94 µg/mL (≈ 4.43 µM)
  IC90: 8.5 µg/mL (≈ 7.63 µM)
[21]
  IC50: 3.81 µg/mL (≈ 3.42 µM)
  IC70: 5.91 µg/mL (≈ 5.31 µM)
  IC90: 9.16 µg/mL (≈ 8.22 µM)
LNCaP
  IC50: 2.47 µg/mL (≈ 2.22 µM)
  IC70: 4.59 µg/mL (≈ 4.12 µM)
  IC90: 8.56 µg/mL (≈ 7.68 µM)
[22]
  IC50: 2.64 µg/mL (≈ 2.37 µM)
  IC70: 4.6 µg/mL (≈ 4.13 µM)
  IC90: 8.01 µg/mL (≈ 7.19 µM)
[23]
  IC50: 0.55 µg/mL (≈ 0.494 µM)
  IC70: 0.87 µg/mL (≈ 0.781 µM)
  IC90: 8.58 µg/mL (≈ 7.7 µM)
[24]
  IC50: 1.58 µg/mL (≈ 1.42 µM)
  IC70: 3.66 µg/mL (≈ 3.29 µM)
  IC90: 8.46 µg/mL (≈ 7.59 µM)
[25]
  IC50: 2.28 µg/mL (≈ 2.05 µM)
  IC70: 4.54 µg/mL (≈ 4.08 µM)
  IC90: 9.02 µg/mL (≈ 8.1 µM)
